Measured values taken from ChEMBL document CHEMBL2176978, “Fragment-based discovery of bromodomain inhibitors part 2: optimization of phenylisoxazole sulfonamides” (J Med Chem, 2012).

Experiments:
[1] = molecular target: T1, Bromodomain-containing protein 4 (Homo sapiens, UniProt O60885); assay: Inhibition of His6-tagged BRD4-BD12 expressed in Escherichia coli assessed as inhibition of binding to SGRG-K(Ac)-GG-K(Ac)-GLG-K(Ac)-GGA-K(Ac)-RHGSGSK-biotin after 1 hr by TR-FRET assay
[2] = molecular target: Bromodomain-containing protein 2 (Homo sapiens, UniProt P25440); assay: Inhibition of His6-tagged BRD2 expressed in Escherichia coli assessed as inhibition of binding to SGRG-K(Ac)-GG-K(Ac)-GLG-K(Ac)-GGA-K(Ac)-RHGSGSK-biotin after 1 hr by TR-FRET assay
Summary of the method: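 TR-FRET competition using tandem bromodomain construct; displacement of a tetra-acetylated biotinylated peptide measured, IC50 reported.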

[3] = molecular target: T1, Bromodomain-containing protein 4; assay: Binding affinity to His6-tagged BRD4 expressed in Escherichia coli by surface plasmon resonance assay
Summary of the method: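 SPR with tandem bromodomain (BRD2-BD12 or BRD4-BD12) amine-coupled to CM5 chip after EDC/NHS activation; protein 0.1−2 mg/mL in NaAc pH 4.5−5.5, >5 kRU immobilized, ethanolamine-blocked. Running buffer 50 mM HEPES pH 7.5, 150 mM NaCl.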

[4] = molecular target: Bromodomain-containing protein 3 (Homo sapiens, UniProt Q15059); assay: Inhibition of His6-tagged BRD3 expressed in Escherichia coli assessed as inhibition of binding to SGRG-K(Ac)-GG-K(Ac)-GLG-K(Ac)-GGA-K(Ac)-RHGSGSK-biotin after 1 hr by TR-FRET assay
PBMC [5] = assay: Antiinflammatory activity in human PBMC assessed as inhibition of LPS-induced TNFalpha production after 18 to 24 hrs by ELISA; assay type: functional, cell-based
PBMC [6] = assay: Antiinflammatory activity in human PBMC assessed as inhibition of LPS-induced IL6 production after 18 to 24 hrs by ELISA; assay type: functional, cell-based

Sequence of Bromodomain-containing protein 2 (P25440 whole entry): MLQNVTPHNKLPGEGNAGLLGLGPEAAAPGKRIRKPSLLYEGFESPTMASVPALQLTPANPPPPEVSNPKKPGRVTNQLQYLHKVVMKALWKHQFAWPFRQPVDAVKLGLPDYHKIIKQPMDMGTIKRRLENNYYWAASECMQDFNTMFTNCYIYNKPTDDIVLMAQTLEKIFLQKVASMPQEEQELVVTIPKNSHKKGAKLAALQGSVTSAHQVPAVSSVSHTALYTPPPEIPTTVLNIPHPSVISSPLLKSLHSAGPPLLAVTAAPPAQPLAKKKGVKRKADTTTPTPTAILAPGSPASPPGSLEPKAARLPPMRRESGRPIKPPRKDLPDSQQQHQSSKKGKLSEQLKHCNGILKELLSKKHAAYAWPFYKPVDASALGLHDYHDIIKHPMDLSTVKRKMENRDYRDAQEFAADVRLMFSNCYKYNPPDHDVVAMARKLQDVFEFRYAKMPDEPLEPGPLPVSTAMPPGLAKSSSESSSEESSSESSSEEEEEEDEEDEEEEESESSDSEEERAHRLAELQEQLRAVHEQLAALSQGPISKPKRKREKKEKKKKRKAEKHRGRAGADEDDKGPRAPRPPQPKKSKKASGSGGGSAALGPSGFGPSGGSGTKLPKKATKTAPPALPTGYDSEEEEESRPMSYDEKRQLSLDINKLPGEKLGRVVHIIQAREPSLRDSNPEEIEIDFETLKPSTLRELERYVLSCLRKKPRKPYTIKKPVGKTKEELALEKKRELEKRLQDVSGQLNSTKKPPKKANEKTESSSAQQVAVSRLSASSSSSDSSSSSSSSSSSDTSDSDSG
Sequence of Bromodomain-containing protein 3 (Q15059 whole entry): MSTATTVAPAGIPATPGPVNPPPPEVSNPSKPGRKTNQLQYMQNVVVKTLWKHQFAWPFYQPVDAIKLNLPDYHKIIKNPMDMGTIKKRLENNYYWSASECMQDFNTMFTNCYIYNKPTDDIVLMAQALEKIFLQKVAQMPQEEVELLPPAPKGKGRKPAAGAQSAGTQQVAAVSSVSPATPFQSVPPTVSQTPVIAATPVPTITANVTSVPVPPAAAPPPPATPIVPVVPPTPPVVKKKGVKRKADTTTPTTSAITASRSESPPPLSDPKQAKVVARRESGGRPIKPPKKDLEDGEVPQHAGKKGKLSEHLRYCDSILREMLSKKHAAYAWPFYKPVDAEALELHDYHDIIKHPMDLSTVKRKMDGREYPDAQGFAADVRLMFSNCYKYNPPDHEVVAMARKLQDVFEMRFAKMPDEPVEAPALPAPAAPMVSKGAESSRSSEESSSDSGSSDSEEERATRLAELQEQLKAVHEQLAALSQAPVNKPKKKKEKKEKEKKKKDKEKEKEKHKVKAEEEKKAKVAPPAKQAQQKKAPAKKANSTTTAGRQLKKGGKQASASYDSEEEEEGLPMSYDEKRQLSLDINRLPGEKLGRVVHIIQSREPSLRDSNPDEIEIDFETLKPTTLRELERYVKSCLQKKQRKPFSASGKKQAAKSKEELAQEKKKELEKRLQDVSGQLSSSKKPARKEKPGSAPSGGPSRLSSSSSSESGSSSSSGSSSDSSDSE

| SMILES | IC50 [1] [µM] | IC50 [2] [µM] | Kd [3] [µM] | RUmax [3] [%] | IC50 [4] [µM] | IC50 (PBMC [5]; read-out: IC50) [µM] | IC50 (PBMC [5]; read-out: pIC50 (converted)) [µM] | IC50 (PBMC [6]) [µM] |
| --- | --- | --- | --- | --- | --- | --- | --- | --- |
| Cc1noc(C)c1-c1ccc(OCCCN2CCOCC2)c(S(=O)(=O)NC2CCCC2)c1 | 2.6 | 1.5 | 2.75 | 25 | 1.1 | – | – | – |
| Cc1ccc(-c2c(C)noc2C)cc1S(=O)(=O)NC1CCCC1 | – | – | – | – | – | 0.2 | 0.126 | 3.1 |
